Key:
[1] = molecular target: Casein kinase I isoform gamma-2 (Homo sapiens) (UniProt P78368); assay: Inhibition of wild-type human full length CSNK1G2 (M1 to K415 residues) expressed in Escherichia coli BL21 assessed as residual activity at 1000 nM after 30 mins by Kinomescan method relative to control
How it was run: (§1)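 Single-point screen at a fixed 1 µM, run within a 456-kinase DiscoveRx KINOMEscan panel. Each kinase's read-out is Percent Control, i.e. signal relative to a control without compound. Hits were scored by a Percent Control < 35 cut-off, and an S(35) selectivity score was calculated across the non-mutant kinases.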

[2] = molecular target: Protein kinase C delta type (Homo sapiens) (UniProt Q05655); assay: Inhibition of wild-type human partial length PRKCD (Q328 to D676 residues) expressed in Escherichia coli BL21 assessed as residual activity at 1000 nM after 30 mins by Kinomescan method relative to control
[3] = molecular target: CDK4/Cyclin D3 (Homo sapiens) (UniProt P11802+P30281); assay: Inhibition of wild-type human full length CDK4/cyclinD3 (M1 to E303 residues) expressed in HEK293 cells assessed as residual activity at 1000 nM after 30 mins by Kinomescan method relative to control; format: cell-based; how it was run: as §1
[4] = molecular target: Calcium/calmodulin-dependent protein kinase type 1G (Homo sapiens) (UniProt Q96NX5); assay: Inhibition of wild-type human partial length CAMK1G (M1 to A342 residues) expressed in Escherichia coli BL21 assessed as residual activity at 1000 nM after 30 mins by Kinomescan method relative to control
[5] = molecular target: Microtubule-associated serine/threonine-protein kinase 1 (Homo sapiens) (UniProt Q9Y2H9); assay: Inhibition of wild-type human partial length MAST1 (S346 to V730 residues) expressed in HEK293 cells assessed as residual activity at 1000 nM after 30 mins by Kinomescan method relative to control; format: cell-based
[6] = molecular target: Phosphatidylinositol 3-kinase catalytic subunit type 3 (Homo sapiens) (UniProt Q8NEB9); assay: Inhibition of wild-type human partial length VPS34 (S282 to H879 residues) expressed in HEK293 cells assessed as residual activity at 1000 nM after 30 mins by Kinomescan method relative to control; format: cell-based
[7] = molecular target: Transient receptor potential cation channel subfamily M member 6 (Homo sapiens) (UniProt Q9BX84); assay: Inhibition of wild-type human partial length TRPM6 (Q1723 to I1998 residues) expressed in HEK293 cells assessed as residual activity at 1000 nM after 30 mins by Kinomescan method relative to control; format: cell-based
[8] = system: Proto-oncogene tyrosine-protein kinase receptor Ret (Homo sapiens), P07949 [V804M]; assay: Inhibition of human partial length RET V804M mutant (E713 to D1014 residues) expressed in Escherichia coli BL21 assessed as residual activity at 1000 nM after 30 mins by Kinomescan method relative to control; how it was run: as §1
[9] = molecular target: Dual specificity mitogen-activated protein kinase kinase 3 (Homo sapiens) (UniProt P46734); assay: Inhibition of wild-type human full length MEK3 (M1 to S318 residues) expressed in HEK293 cells assessed as residual activity at 1000 nM after 30 mins by Kinomescan method relative to control; format: cell-based
How it was run: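 Single-concentration screen at 1 µM across a 456-kinase KINOMEscan panel. The read-out is Percent Control for each kinase.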

[10] = molecular target: Tyrosine-protein kinase FRK (Homo sapiens) (UniProt P42685); assay: Inhibition of wild-type human partial length FRK (A215 to F503 residues) expressed in Escherichia coli BL21 assessed as residual activity at 1000 nM after 30 mins by Kinomescan method relative to control
[11] = molecular target: Calcium/calmodulin-dependent protein kinase type II subunit alpha (Homo sapiens) (UniProt Q9UQM7); assay: Inhibition of wild-type human partial length CAMK2A (M1 to K328 residues) expressed in Escherichia coli BL21 assessed as residual activity at 1000 nM after 30 mins by Kinomescan method relative to control
[12] = molecular target: Phosphatidylinositol 4,5-bisphosphate 3-kinase catalytic subunit gamma isoform (Homo sapiens) (UniProt P48736); assay: Inhibition of wild-type human partial length PIK3CG (S144 to A1102 residues) expressed in HEK293 cells assessed as residual activity at 1000 nM after 30 mins by Kinomescan method relative to control; format: cell-based
[13] = molecular target: Angiopoietin-1 receptor (Homo sapiens) (UniProt Q02763); assay: Inhibition of wild-type human partial length TIE2 (N804 to T1112 residues) expressed in Escherichia coli BL21 assessed as residual activity at 1000 nM after 30 mins by Kinomescan method relative to control
[14] = molecular target: 5'-AMP-activated protein kinase catalytic subunit alpha-2 (Homo sapiens) (UniProt P54646); assay: Inhibition of wild-type human partial length AMPK alpha2 (M1 to E306 residues) expressed in Escherichia coli BL21 assessed as residual activity at 1000 nM after 30 mins by Kinomescan method relative to control
[15] = molecular target: Serine/threonine-protein kinase D2 (Homo sapiens) (UniProt Q9BZL6); assay: Inhibition of wild-type human partial length PRKD2 (A519 to E838 residues) expressed in Escherichia coli BL21 assessed as residual activity at 1000 nM after 30 mins by Kinomescan method relative to control
[16] = molecular target: Cyclin-dependent kinase-like 3 (Homo sapiens) (UniProt Q8IVW4); assay: Inhibition of wild-type human partial length CDKL3 (M1 to D327 residues) expressed in Escherichia coli BL21 assessed as residual activity at 1000 nM after 30 mins by Kinomescan method relative to control
[17] = molecular target: Mitogen-activated protein kinase 7 (Homo sapiens) (UniProt Q13164); assay: Inhibition of wild-type human partial length ERK5 (M1 to A409 residues) expressed in Escherichia coli BL21 assessed as residual activity at 1000 nM after 30 mins by Kinomescan method relative to control
[18] = molecular target: Tyrosine-protein kinase receptor UFO (Homo sapiens) (UniProt P30530); assay: Inhibition of wild-type human partial length AXL (R497 to Y821 residues) expressed in Escherichia coli BL21 assessed as residual activity at 1000 nM after 30 mins by Kinomescan method relative to control
Plasmodium falciparum = assay: Inhibition of wild-type Plasmodium falciparum full length PK5 (M1 to N288 residues) expressed in HEK293 cells assessed as residual activity at 1000 nM after 30 mins by Kinomescan method relative to control; format: cell-based; how it was run: as §1
[19] = molecular target: Casein kinase I isoform alpha-like (Homo sapiens) (UniProt Q8N752); assay: Inhibition of wild-type human full length CSNK1A1L (M1 to N337 residues) expressed in Escherichia coli BL21 assessed as residual activity at 1000 nM after 30 mins by Kinomescan method relative to control; how it was run: as §1
[20] = system: Epidermal growth factor receptor (Homo sapiens), P00533 [L858R,T790M]; assay: Inhibition of human partial length EGFR L858R/T790M double mutant (R669 to V1011 residues) expressed in HEK293 cells assessed as residual activity at 1000 nM after 30 mins by Kinomescan method relative to control; format: cell-based
How it was run: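 KINOMEscan binding panel of 456 kinases, with the test compound at a single concentration of 1 µM. Read-out is Percent Control.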

Transient receptor potential cation channel subfamily M member 6 (Homo sapiens), sequence (Q9BX84 whole entry, the tested form may be a part): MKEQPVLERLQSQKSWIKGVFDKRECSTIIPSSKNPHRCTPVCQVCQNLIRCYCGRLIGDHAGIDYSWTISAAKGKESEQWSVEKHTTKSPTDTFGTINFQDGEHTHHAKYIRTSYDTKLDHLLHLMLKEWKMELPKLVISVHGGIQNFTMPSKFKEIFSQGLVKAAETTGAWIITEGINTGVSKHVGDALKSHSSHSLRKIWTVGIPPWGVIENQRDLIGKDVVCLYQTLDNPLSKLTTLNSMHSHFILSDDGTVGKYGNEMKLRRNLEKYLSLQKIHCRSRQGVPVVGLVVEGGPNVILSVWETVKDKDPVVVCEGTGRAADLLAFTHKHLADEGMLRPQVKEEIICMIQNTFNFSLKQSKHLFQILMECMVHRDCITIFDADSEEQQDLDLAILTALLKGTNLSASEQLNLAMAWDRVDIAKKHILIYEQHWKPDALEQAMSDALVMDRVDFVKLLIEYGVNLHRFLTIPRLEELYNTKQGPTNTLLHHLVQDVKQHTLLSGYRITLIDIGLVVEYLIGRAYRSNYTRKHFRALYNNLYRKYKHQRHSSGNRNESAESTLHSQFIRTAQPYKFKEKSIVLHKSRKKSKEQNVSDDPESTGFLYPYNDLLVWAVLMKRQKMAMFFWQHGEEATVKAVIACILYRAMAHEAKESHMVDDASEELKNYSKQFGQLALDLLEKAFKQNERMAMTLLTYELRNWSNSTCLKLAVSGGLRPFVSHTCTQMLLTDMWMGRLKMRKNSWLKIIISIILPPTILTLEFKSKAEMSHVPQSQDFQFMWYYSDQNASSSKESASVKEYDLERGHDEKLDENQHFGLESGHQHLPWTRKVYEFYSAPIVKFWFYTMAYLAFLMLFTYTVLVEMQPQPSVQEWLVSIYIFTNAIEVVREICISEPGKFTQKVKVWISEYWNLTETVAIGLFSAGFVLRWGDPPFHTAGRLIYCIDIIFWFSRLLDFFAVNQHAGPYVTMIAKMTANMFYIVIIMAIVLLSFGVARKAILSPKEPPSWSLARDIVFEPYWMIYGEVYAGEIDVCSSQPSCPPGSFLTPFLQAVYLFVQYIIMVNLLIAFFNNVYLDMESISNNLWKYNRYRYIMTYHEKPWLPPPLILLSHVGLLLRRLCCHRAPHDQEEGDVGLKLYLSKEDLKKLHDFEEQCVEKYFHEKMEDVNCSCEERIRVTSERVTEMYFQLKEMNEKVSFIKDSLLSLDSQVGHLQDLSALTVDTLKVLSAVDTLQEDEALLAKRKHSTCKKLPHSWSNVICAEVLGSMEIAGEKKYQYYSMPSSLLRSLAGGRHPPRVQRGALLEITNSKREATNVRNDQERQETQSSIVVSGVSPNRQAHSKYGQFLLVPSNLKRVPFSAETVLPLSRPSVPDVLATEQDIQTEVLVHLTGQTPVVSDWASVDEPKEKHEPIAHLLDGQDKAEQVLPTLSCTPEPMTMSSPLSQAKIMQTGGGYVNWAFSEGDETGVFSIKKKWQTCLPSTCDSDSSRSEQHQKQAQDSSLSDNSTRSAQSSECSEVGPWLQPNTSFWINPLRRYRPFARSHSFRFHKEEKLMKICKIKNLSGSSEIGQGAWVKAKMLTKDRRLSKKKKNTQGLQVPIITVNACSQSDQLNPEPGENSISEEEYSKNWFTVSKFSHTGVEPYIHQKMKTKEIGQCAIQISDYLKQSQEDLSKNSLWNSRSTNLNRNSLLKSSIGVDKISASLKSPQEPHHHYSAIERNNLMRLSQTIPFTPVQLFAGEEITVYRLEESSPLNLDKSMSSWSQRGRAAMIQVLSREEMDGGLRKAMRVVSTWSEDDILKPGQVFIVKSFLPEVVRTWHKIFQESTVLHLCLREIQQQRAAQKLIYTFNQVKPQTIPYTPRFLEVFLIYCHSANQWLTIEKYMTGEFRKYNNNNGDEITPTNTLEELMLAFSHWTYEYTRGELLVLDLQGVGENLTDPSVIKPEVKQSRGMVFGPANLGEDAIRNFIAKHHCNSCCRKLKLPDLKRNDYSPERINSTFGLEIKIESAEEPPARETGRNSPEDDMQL
Tyrosine-protein kinase receptor UFO (Homo sapiens), sequence (P30530 whole entry, the tested form may be a part): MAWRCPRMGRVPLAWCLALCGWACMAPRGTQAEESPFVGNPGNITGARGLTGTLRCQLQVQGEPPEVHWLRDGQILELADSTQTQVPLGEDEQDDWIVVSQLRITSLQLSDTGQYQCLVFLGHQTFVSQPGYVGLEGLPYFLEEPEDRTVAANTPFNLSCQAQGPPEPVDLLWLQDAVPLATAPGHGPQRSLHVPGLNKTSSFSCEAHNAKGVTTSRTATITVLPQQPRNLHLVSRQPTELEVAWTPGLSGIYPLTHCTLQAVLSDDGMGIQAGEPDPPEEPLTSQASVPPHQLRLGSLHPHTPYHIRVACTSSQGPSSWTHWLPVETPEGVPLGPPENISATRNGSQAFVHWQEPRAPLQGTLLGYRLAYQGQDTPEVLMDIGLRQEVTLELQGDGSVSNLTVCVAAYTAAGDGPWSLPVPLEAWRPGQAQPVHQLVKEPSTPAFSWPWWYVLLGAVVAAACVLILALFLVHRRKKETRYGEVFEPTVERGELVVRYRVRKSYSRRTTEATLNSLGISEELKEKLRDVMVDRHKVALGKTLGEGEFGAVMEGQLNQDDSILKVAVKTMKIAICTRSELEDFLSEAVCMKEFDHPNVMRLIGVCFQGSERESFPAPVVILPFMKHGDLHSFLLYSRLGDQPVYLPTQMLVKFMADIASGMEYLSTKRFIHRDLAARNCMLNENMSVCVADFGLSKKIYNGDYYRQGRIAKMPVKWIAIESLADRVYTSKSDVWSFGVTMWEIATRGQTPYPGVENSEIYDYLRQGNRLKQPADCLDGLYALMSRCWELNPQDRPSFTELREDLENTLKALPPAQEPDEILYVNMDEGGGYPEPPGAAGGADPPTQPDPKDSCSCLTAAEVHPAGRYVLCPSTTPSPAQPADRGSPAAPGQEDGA
Dual specificity mitogen-activated protein kinase kinase 3 (Homo sapiens), sequence (P46734 whole entry, the tested form may be a part): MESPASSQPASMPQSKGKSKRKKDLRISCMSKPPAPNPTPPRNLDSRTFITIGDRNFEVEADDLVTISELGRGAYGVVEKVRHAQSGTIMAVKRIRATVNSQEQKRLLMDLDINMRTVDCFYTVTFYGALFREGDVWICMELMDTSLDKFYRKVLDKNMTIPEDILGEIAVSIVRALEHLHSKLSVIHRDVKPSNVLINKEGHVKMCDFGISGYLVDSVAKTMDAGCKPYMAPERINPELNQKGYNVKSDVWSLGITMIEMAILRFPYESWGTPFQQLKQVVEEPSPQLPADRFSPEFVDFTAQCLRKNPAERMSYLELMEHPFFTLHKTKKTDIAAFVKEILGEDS
Serine/threonine-protein kinase D2 (Homo sapiens), sequence (Q9BZL6 whole entry, the tested form may be a part): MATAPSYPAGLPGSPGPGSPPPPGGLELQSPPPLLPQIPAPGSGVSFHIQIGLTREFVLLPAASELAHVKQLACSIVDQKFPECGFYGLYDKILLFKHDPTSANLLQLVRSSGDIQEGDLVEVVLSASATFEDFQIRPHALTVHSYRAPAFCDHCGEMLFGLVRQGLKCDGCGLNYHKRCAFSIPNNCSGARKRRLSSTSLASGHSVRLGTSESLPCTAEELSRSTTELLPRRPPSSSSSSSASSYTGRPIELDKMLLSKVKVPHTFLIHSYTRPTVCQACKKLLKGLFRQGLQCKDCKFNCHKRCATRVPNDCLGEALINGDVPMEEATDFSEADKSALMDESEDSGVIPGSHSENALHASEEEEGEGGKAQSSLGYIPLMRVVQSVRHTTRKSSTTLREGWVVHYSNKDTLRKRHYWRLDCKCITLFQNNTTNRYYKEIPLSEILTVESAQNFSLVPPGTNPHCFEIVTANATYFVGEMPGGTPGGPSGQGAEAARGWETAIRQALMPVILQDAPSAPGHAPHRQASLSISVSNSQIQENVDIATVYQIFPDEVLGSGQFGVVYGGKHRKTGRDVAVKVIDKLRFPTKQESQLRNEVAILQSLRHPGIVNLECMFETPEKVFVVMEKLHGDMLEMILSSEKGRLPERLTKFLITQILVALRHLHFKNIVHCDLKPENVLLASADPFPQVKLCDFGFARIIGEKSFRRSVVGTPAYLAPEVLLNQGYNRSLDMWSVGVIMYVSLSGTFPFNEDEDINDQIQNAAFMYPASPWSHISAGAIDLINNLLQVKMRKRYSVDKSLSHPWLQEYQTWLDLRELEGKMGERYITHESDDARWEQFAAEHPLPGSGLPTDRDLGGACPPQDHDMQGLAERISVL
Mitogen-activated protein kinase 7 (Homo sapiens), sequence (Q13164 2-816 limits assumed): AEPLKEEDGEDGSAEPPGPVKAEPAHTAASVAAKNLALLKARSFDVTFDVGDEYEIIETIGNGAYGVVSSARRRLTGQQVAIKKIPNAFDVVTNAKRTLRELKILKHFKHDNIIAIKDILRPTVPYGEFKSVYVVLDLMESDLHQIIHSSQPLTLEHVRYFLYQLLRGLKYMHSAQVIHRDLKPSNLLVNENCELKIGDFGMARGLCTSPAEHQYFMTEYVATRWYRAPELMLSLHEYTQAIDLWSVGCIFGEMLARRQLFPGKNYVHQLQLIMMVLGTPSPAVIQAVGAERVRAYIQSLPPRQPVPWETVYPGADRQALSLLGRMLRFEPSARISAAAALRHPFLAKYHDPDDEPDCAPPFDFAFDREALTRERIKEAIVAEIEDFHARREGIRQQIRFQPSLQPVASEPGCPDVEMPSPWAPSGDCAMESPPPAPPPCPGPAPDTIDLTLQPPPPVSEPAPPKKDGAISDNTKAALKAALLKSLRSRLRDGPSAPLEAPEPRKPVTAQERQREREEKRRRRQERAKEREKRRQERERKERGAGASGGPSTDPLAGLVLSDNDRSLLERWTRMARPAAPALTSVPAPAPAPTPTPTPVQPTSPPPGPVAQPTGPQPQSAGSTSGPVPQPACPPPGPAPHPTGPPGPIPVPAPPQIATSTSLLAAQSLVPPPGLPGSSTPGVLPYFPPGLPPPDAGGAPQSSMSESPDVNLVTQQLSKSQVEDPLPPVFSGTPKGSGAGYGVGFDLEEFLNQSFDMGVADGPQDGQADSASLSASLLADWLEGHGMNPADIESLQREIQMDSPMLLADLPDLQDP

For `COc1cc(OC)c(Cl)c(N2Cc3cnc(Nc4ccc(F)cc4)nc3N(C3CCN(C(=O)/C=C/CN(C)C)CC3)C2=O)c1Cl`, which Activity [1] is on record?
The Activity was 100%.

And the Activity [2]?
The Activity was 93%.

And the Activity [3]?
Its Activity is 100%.

And the Activity [4]?
Its Activity is 100%.

And the Activity [5]?
Its Activity is 90%.

And the Activity [6]?
The Activity was 100%.

What about the Activity [7] of the same compound?
The Activity was 100%.

And the Activity [8]?
Its Activity is 52%.

What about the Activity [9] of the same compound?
The Activity was 90%.

And the Activity [10]?
The Activity was 59%.

What about the Activity [11] of the same compound?
The Activity was 100%.

What about the Activity [12] of the same compound?
The Activity was 100%.

And the Activity [13]?
The Activity was 26%.

And the Activity [14]?
The Activity was 89%.

And the Activity [15]?
The Activity was 98%.

And the Activity [16]?
Its Activity is 89%.

And the Activity [17]?
The Activity was 49%.

And the Activity [18]?
The Activity was 92%.

What about the Activity (Plasmodium falciparum) of the same compound?
Its Activity is 100%.

What about the Activity [19] of the same compound?
Its Activity is 100%.

And the Activity [20]?
Its Activity is 94%.

Reference: ChEMBL document CHEMBL4043093, “2-Oxo-3, 4-dihydropyrimido[4, 5-d]pyrimidinyl derivatives as new irreversible pan fibroblast growth factor receptor (FGFR) inhibitors” (Eur J Med Chem, 2017)
